# Screens as filed in PubChem.
# This is a sample that favours compounds with a hit; in the whole collection about 1.4% have one here.
# CSN deneddyl inh – CSN deneddylation inhibition. Q92905. Purified CSN, SCF-Nedd8-OG deneddylation, fluorescence polarization. inhibition, % at 12.5 µM. 0.38% of 360,000 active;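 active = pattern-corrected inhibition above about 35%, with an unprinted fluorescence ratio check between 0.5 and 1.5, limit read from the data, passing the limit was not always enough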;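 note: 0% = enzyme with substrate and 100% = substrate without enzyme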
# Target sequence (Q92905 whole entry, looked up, one chain of several): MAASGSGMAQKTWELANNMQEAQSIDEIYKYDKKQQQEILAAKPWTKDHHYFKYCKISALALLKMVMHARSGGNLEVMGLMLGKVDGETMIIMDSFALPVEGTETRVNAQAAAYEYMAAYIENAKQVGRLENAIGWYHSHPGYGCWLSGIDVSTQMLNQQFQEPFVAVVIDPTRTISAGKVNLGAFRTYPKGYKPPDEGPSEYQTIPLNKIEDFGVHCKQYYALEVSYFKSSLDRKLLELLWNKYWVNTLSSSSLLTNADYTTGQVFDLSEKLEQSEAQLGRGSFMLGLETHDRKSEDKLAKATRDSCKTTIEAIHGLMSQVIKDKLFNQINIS
#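 Detection – fluorescence polarization · System – HEK293T-derived human Csn5 enzyme · Controls – substrate-only high control, full reaction low control · Timing – 90 min, room temperature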
# TPT1 inhibitor – C. albicans TPT1 enzyme inhibition; AID 1962; recombinant caTPT1, FP RNA substrate dephosphorylation; inhibition, % at 5 µM; 0.81% of 300,000 active;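 active = inhibition above the mean of all tested compounds plus 3 SD, set per screening campaign, cut at about 24% in these data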;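 note: plate controls were DMSO alone for no effect and ferristatin control at 100 nM for full effect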
# HNF4A DNA FP – change in binding of human HNF4 alpha to DNA; AID 1224865; P41235; 0.3% of 360,000 active; activity change, % at 10 µM; HNF4a-FITC DNA binding, fluorescence polarization, 1 h; in the data active = activity change above about 30%, passing the limit was not always enough
# IDE inh – cellular human IDE inhibition; P14735; HEK cells, FAbetaB cleavage, fluorescence polarization; inhibition, % at 5.59 µM; 0.41% of 320,000 active; AID 434962;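 active = percent inhibition above the average of all tested compounds plus 3 SD, set per screening campaign, cut at about 16% in these data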;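 note: IDE supplied by intact live HEK cells; FP after avidin binding of uncleaved biotin substrate so inhibition keeps polarization high; 0% = DMSO wells and 100% = 60 µM reference IDE inhibitor Ii1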
# IDE act – boosts human insulin-degrading enzyme activity in HEK cells. AID 493087. activation, % at 5.96 µM. 0.073% of 340,000 active. FAbeta-B cleavage, fluorescence polarization; 0% vehicle, 100% cell-free pure enzyme wells;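 active = activation above the mean of all tested compounds plus 3 SD, set per screening campaign, cut at about 17% in these data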
# * hit, by the source's call; · = no result given.
SMILES,CSN deneddyl inh,TPT1 inhibitor,HNF4A DNA FP,IDE inh,IDE act
O=c1c2ccccc2nc2c3ccccc3c(NCCN3CCOCC3)nn12,·,0,·,-2,·
CC(C)(C)N/N=C/c1c(O)n(-c2ccc(Cl)cn2)c(=O)c2ccccc12,-3,0,0,-1,-1
Cc1ccc(-n2c(=O)c3cc4c(=O)n(-c5ccc(C)c(C)c5)c(=O)c4c(C(=O)c4ccc(C(=O)O)cc4)c3c2=O)cc1C,84*,-1,-58,-9,4
CC1(C)CC(c2nc(-c3ccc(Cl)cc3)cs2)CCS1 (stereo not drawn),2,0,1,3,4
CCCCOc1ncnc2c1[nH]c1ccc(C)cc12,-2,-6,-1,38*,·
CCOC(=O)c1nc2sc3c(c2c(=O)[nH]1)CCCC3,6,-1,-1,-3,-2
O=C(N/N=C/c1ccncc1)c1cccc(N/N=C/c2ccncc2)c1,-4,6,-1,0,1
Cc1cc(NC(=O)c2ccc(Cl)cc2)cc(C)c1OCC(=O)N1CCOCC1,6,-1,-3,9,-8
O=[N+]([O-])c1ccc2c(c1)-c1ccccc1C2=NO,2,·,7,·,0
COc1cccc(N2CCN(c3ncnc4c3[nH]c3ccccc34)CC2C)c1 (stereo not drawn),·,0,·,25*,·
C=CCn1c(SCC(=O)c2c(C)[nH]c3ccccc23)nnc1-c1ccncc1,36*,-8,5,5,·
Cc1c(N=C2N=C(NC(=O)c3ccc(F)cc3)c3ccccc32)c(=O)n(-c2ccccc2)n1C,-103,15,75*,-3,-3
CSCCC(C(=O)NCc1ccccc1)n1c(C2CCN(C(C)=O)CC2)nc2ccccc21 (stereo not drawn),-5,·,5,·,·
CCN(c1ccccc1)S(=O)(=O)c1ccc(N2CCN(c3ccc(OC)cc3)CC2)nc1,-4,·,2,0,26*
Nc1c(C(=O)NCc2ccco2)c2nc3ccccc3nc2n1CCc1ccc(F)cc1,43*,20,13,3,0
O=C(O)CSc1nc2ccc(Br)cc2[nH]1,70*,·,4,·,1
COC(=O)C1=C(C)N(CC2CC2)C(=NCc2cccc(C(F)(F)F)c2)N[C@H]1c1ccccc1,16,·,26,0,2
CCOc1ccc(N=C(C)C2=C(O)c3ccccc3C2=O)cc1,2,-4,6,4,-11
CCOc1ccccc1C(=O)Nc1ccc(-n2nncc2C(C)(C)C)cc1,-6,-3,70*,1,6
CCn1c(SCC(=O)Nc2oc(-c3ccccc3)c(-c3ccccc3)c2C#N)nnc1-c1cc(OC)cc(OC)c1,70*,-2,14,-3,4
CS(=O)(=O)N1CCN(c2ccc([N+](=O)[O-])c(NCc3ccc(Cl)cc3)c2)CC1,76*,-3,33,3,5
COc1ccc2cc(C3CC=C(CO)CN3S(=O)(=O)c3ccccc3[N+](=O)[O-])n(C(=O)OC(C)(C)C)c2c1 (stereo not drawn),2,·,3,·,·
CCNC(=O)C1(C)CCCN(Cc2ccc3ccccc3c2Br)C1 (stereo not drawn),1,·,2,·,·
O=C(CCCSc1ccccc1)Nc1nc(-c2ccco2)c(-c2ccco2)s1,43*,4,8,5,-1
Cc1ccc2oc(=O)c(/C=C(\O)C(C)(C)C)nc2c1,2,-1,0,5,0
SMILES,CSN deneddyl inh,TPT1 inhibitor,HNF4A DNA FP,IDE inh,IDE act
C(=N\NC1=Nc2cccc3cccc1c23)/c1ccccn1,14,·,54*,·,-23
Cc1ccc(S(=O)(=O)NC(=O)C2(C)CCN2C(=O)c2ccccc2CCc2ccccc2)nc1 (stereo not drawn),-1,·,1,·,·
Clc1ccc2nc(-c3ccco3)c(Cc3ccccc3)n2c1,36*,·,0,·,·
COc1ccc(/C=C(\C#N)C(=O)c2cccn2C)cc1,0,2,-5,6,3
Cc1cc(C)nc(NN=C2CCCC2)n1,-5,-3,0,2,2
Cc1cccc(C)c1NC(=O)C(c1cc2ccccc2o1)N1CCN(C)CC1 (stereo not drawn),2,·,0,·,·
COc1cccc(CNC(=O)[C@@H]2CCCN2C(=O)[C@H]2CCCCN2S(=O)(=O)c2ccc(OC)c(C)c2)c1,-4,·,-1,·,·
C/C=C\C=C/C(=O)Nc1cccc(C2=NOC3(C2)C[C@@H](C(N)=O)N(C(=O)/C=C/C=C\C)C3)c1 (stereo partly drawn),64*,5,-41,9,-3
COc1cc2sc3ccc(C#Cc4ccccn4)cc3c(=O)c2cc1OC,54*,3,175,-1,5
CCOC(=O)c1ccc(NC(=O)[C@@H]2CCC(=O)N2C2OC(=O)c3c2ccc(OC)c3OC)cc1 (stereo partly drawn),-2,·,0,·,·
CCCCCCCCC(=O)c1c(OC)oc(C=O)cc1=O,68*,·,92,·,·
Cc1nn(-c2ccccc2)c(C)c1/C=C/C(=O)OCC(=O)Nc1ccc(C(N)=O)cc1,-1,·,0,1,1
Cc1ccc(S(=O)(=O)N2CCN(C3CC(=O)N(CCc4ccccc4)C3=O)CC2)cc1C (stereo not drawn),0,2,61*,4,-2
O=C(c1ccc(-c2ccc([N+](=O)[O-])cc2)o1)N1CCCCCCC1,-1,·,3,-4,-7
COc1ccc(Cn2c(/C=C/c3ccccc3)nc3ccccc32)cc1,-3,-3,0,3,13
CC(C)NC(=O)C1(C)CN(S(C)(=O)=O)CC(=O)N1CCc1ccc(O)cc1 (stereo not drawn),-2,·,1,·,·
CCOC(=O)C1=CCN(S(=O)(=O)c2ccccc2)C1c1ccccc1 (stereo not drawn),121*,·,-1,·,·
COc1ccc2c(c1)CCC1C2=NN(/C(C)=C/C(C)=O)C1c1cccc(F)c1 (stereo not drawn),15,14,76*,2,5
COc1ccc(N2CCN(c3ccc(C(N)=O)cc3[N+](=O)[O-])CC2)cc1,75*,-2,-3,7,-4
Cc1cc(SCC#N)nc2ccccc12,4,2,3,1,6
CCCCNC(=O)C[C@@H]1C[C@@]2(C(=O)OCC)CCC=C2N(CCC2=CCCCC2)C1=O,-1,·,-2,·,·
COC(=O)C1=C(C)NC(=O)NC1c1ccc(N2CCC(c3ccccc3)=N2)cc1 (stereo not drawn),4,-1,11,2,5
O=c1c2c(nc3cc(-c4ccc(Cl)cc4)[nH]n13)CCS2,41*,0,-4,-2,3
O=C1NC(=Nc2ccccc2)S/C1=C/c1cccs1,-1,-1,64*,-2,0
O=C1c2cccc3c(O)ccc(c23)C(=O)N1Cc1ccco1,-73,·,-99,·,30*
CN1C(=O)/C(=C/c2ccc(C(=O)Nc3ccc(O)cc3C(=O)O)cc2)SC1=S,10,-1,-4,5,-2
COc1cc(C(=O)N2CCC(NC(=O)C(Cc3ccc(C(C)C)cc3)NC(C)=O)CC2)cc(OC)c1OC (stereo not drawn),0,-4,52*,3,0
CC(=O)N1CCC(C(=O)N2c3ccccc3N=C(c3ccc(C(F)(F)F)cc3)C2C(=O)NC2CCCC2)CC1 (stereo not drawn),0,·,-2,·,·
